From ChEMBL document CHEMBL4689842, “EUbOPEN Chemogenomics Library wave 1” (2021)

System: U2OS
Assay: Multiplex assay against U2OS
Assay type: toxicity, cell-based
Conditions: human
Outline: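 Tubulin, mitochondrial-mass and membrane-permeability phenotypes are per cents of healthy-nucleus cells. Cells were gated by CellPathfinder machine learning into Hoechst high-intensity objects or normal cells, normal cells into healthy, pyknosed or fragmented nuclei, and pyknosed cells into mitotic or apoptotic. Before that, live cells stained at seeding with Hoechst33342, BioTracker Green Microtubule Cytoskeleton Dye, MitoTracker Red and Annexin V Alexa Fluor 680 were imaged on a CQ1 microscope at 37°C and 5% CO2 after compound addition.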

[1] = 12 h, 1 µM, compound concentration 1 uM, replicate 1
[2] = 12 h, 1 µM, compound concentration 1 uM, replicate 2
[3] = 12 h, 10 µM, compound concentration 10 uM, replicate 1
[4] = 12 h, 10 µM, compound concentration 10 uM, replicate 2
[5] = 24 h, 1 µM, compound concentration 1 uM, replicate 1
[6] = 24 h, 1 µM, compound concentration 1 uM, replicate 2
[7] = 24 h, 10 µM, compound concentration 10 uM, replicate 1
[8] = 24 h, 10 µM, compound concentration 10 uM, replicate 2

Structure (SMILES): C=CC(=O)Nc1cccc(Oc2nc(Nc3ccc(N4CCN(C)CC4)cc3OC)ncc2Cl)c1
- Population Apoptotic (%) [1]: 67%
- Population Fragmented Nuclei (%) [1]: 27%
- Population Healthy Nuclei (%) [1]: 36%
- Population Hoechst High Intensity Objects (%) [1]: 8%
- Population Membrane Permeable-Phenotype (%) [1]: 17%
- Population Mitochondria Different-Phenotype (%) [1]: 74%
- Population Mitotic Cells (%) [1]: 32%
- Population Normal (%) [1]: 92%
- Population Pyknosed Nuclei (%) [1]: 36%
- Population Tubulin-Different-Phenotype (%) [1]: 96%
- Total Cell Count [1]: 140
- Population Apoptotic (%) [2]: 73%
- Population Fragmented Nuclei (%) [2]: 32%
- Population Healthy Nuclei (%) [2]: 26%
- Population Hoechst High Intensity Objects (%) [2]: 13%
- Population Membrane Permeable-Phenotype (%) [2]: 19%
- Population Mitochondria Different-Phenotype (%) [2]: 80%
- Population Mitotic Cells (%) [2]: 26%
- Population Normal (%) [2]: 86%
- Population Pyknosed Nuclei (%) [2]: 41%
- Population Tubulin-Different-Phenotype (%) [2]: 100%
- Total Cell Count [2]: 107
- Population Apoptotic (%) [3]: 58%
- Population Fragmented Nuclei (%) [3]: 5%
- Population Healthy Nuclei (%) [3]: 82%
- Population Hoechst High Intensity Objects (%) [3]: 1%
- Population Membrane Permeable-Phenotype (%) [3]: 35%
- Population Mitochondria Different-Phenotype (%) [3]: 7%
- Population Mitotic Cells (%) [3]: 41%
- Population Normal (%) [3]: 98%
- Population Pyknosed Nuclei (%) [3]: 12%
- Population Tubulin-Different-Phenotype (%) [3]: 21%
- Total Cell Count [3]: 152
- Population Apoptotic (%) [4]: 25%
- Population Fragmented Nuclei (%) [4]: 16%
- Population Healthy Nuclei (%) [4]: 79%
- Population Hoechst High Intensity Objects (%) [4]: 13%
- Population Membrane Permeable-Phenotype (%) [4]: 43%
- Population Mitochondria Different-Phenotype (%) [4]: 16%
- Population Mitotic Cells (%) [4]: 75%
- Population Normal (%) [4]: 86%
- Population Pyknosed Nuclei (%) [4]: 4%
- Population Tubulin-Different-Phenotype (%) [4]: 22%
- Total Cell Count [4]: 113
- Population Apoptotic (%) [5]: 91%
- Population Fragmented Nuclei (%) [5]: 21%
- Population Hoechst High Intensity Objects (%) [5]: 12%
- Population Membrane Permeable-Phenotype (%) [5]: 70%
- Population Mitochondria Different-Phenotype (%) [5]: 100%
- Population Mitotic Cells (%) [5]: 8%
- Population Normal (%) [5]: 87%
- Population Pyknosed Nuclei (%) [5]: 61%
- Total Cell Count [5]: 160
- Population Apoptotic (%) [6]: 92%
- Population Fragmented Nuclei (%) [6]: 35%
- Population Healthy Nuclei (%) [6]: 17%
- Population Hoechst High Intensity Objects (%) [6]: 14%
- Population Membrane Permeable-Phenotype (%) [6]: 93%
- Population Mitochondria Different-Phenotype (%) [6]: 93%
- Population Mitotic Cells (%) [6]: 7%
- Population Normal (%) [6]: 85%
- Population Pyknosed Nuclei (%) [6]: 47%
- Population Tubulin-Different-Phenotype (%) [6]: 100%
- Total Cell Count [6]: 131
- Population Apoptotic (%) [7]: 62%
- Population Fragmented Nuclei (%) [7]: 5%
- Population Healthy Nuclei (%) [7]: 89%
- Population Hoechst High Intensity Objects (%) [7]: 3%
- Population Membrane Permeable-Phenotype (%) [7]: 29%
- Population Mitochondria Different-Phenotype (%) [7]: 9%
- Population Mitotic Cells (%) [7]: 37%
- Population Normal (%) [7]: 96%
- Population Pyknosed Nuclei (%) [7]: 5%
- Population Tubulin-Different-Phenotype (%) [7]: 18%
- Total Cell Count [7]: 182
- Population Apoptotic (%) [8]: 66%
- Population Fragmented Nuclei (%) [8]: 10%
- Population Healthy Nuclei (%) [8]: 84%
- Population Hoechst High Intensity Objects (%) [8]: 16%
- Population Membrane Permeable-Phenotype (%) [8]: 27%
- Population Mitochondria Different-Phenotype (%) [8]: 17%
- Population Mitotic Cells (%) [8]: 33%
- Population Normal (%) [8]: 83%
- Population Tubulin-Different-Phenotype (%) [8]: 17%
- Total Cell Count [8]: 120
